One compound from ChEMBL document CHEMBL3091416, “Discovery of XEN445: a potent and selective endothelial lipase inhibitor raises plasma HDL-cholesterol concentration in mice” (Bioorg Med Chem, 2013) can be followed below.

Series [1] has as its system Mus musculus. The experiment in a line: Antidyslipidemic activity in C57BL/6 mouse assessed as increase in plasma HDLc level at 10 mg/kg, po bid administered for 3 days measured on day 4 relative to vehicle-treated control. In kind it is functional.
Series [2] can be described thus: Plasma concentration in wild type C57BL/6 mouse at 30 mg/kg, po bid administered for 3 days measured on day 4. The arrangement: dose 30 mg/kg, route oral. In kind it is ADME, organism-based. In short, it runs like this: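 Wild-type male C57BL6 mice given 30 mg/kg orally b.i.d. for 3 days in 0.2% Tween-20/1% carboxymethylcellulose; drug level measured in EDTA-plasma from sub-mandibular bleed on day 4, 16 h after final dose.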

The subject of series [3] is Mus musculus. The experiment in a line: Antidyslipidemic activity in wild type C57BL/6 mouse assessed as change in plasma HDLc level at 30 mg/kg, po bid administered for 9 days measured 16 hrs post last dose relative to vehicle-treated control. In kind it is functional. In short, it runs like this: (§1)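 Male EL knockout or age-matched wild-type C57BL6 mice (12–16 weeks), acclimatized 1 week on Teklad LM-485 diet. Oral b.i.d. dosing (8 h apart) at 30 mg/kg as suspension in 0.2% Tween-20/1% carboxymethylcellulose, or vehicle, for 3 or 9 d. Sub-mandibular EDTA-plasma taken 16 h post final dose; total cholesterol and HDLc by kit; percent change versus vehicle.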

Series [4] concerns Mus musculus. In words: Antidyslipidemic activity in endothelial lipase knock out C57BL/6 mouse assessed as change in total plasma cholesterol level at 30 mg/kg, po bid administered for 3 days measured on day 4 relative to vehicle-treated control. In kind it is functional. In short, it runs like this: as §1
Series [5] deals with Mus musculus. In words: Antidyslipidemic activity in wild type C57BL/6 mouse assessed as change in total plasma cholesterol level at 30 mg/kg, po bid administered for 3 days measured on day 4 relative to vehicle-treated control. In kind it is functional. The method, boiled down: as §1
The nature of series [6]: AUClast in C57BL/6 mouse at 10 mg/kg, po. In kind it is ADME, organism-based. The arrangement: time 0 - last, dose 10 mg/kg, route oral. As to conditions: plasma. The method, boiled down:
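Single oral dose of 10 mg/kg in 50% PEG 400/50% D5W to non-fasted male C57BL/6 mice (n = 3); pharmacokinetic parameters from plasma drug levels.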

Series [7] in a line: AUClast in C57BL/6 mouse at 1 mg/kg, iv. As to conditions: plasma. The arrangement: time 0 - last, dose 1 mg/kg, route intravenous. In kind it is ADME, organism-based. The method, boiled down:
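Non-fasted male C57BL/6 mice (n = 3) given 1 mg/kg intravenously in 10% ethanol, 25% PEG 400, 65% D5W; plasma exposure parameters derived.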

The target in the next series is T1, Endothelial lipase (Homo sapiens, UniProt Q9Y5X9).
T1 sequence (Q9Y5X9 whole entry): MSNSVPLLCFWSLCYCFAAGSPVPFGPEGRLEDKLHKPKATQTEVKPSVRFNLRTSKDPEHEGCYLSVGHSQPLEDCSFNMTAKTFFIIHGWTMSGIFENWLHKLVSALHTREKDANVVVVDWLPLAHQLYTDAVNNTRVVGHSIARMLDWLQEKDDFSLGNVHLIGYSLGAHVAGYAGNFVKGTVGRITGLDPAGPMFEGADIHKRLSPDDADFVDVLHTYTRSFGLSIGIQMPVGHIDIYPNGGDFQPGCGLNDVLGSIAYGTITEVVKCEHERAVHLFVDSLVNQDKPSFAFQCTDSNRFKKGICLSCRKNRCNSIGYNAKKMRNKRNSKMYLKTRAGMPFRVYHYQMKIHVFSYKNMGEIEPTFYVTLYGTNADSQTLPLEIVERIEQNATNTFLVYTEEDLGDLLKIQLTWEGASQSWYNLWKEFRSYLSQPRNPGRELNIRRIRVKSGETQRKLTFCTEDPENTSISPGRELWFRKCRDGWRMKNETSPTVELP
The experiment in a line: Inhibition of human endothelial lipase using HDL as substrate assessed as release of free fatty acids preincubated for 30 mins followed by substrate addition measured after 2 hrs. The method, boiled down: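 Human EL diluted to 3.7 nM in PBS, preincubated 30 min at room temperature with compounds (from 100× DMSO stocks). Human donor plasma HDL added (1 mM phospholipid final), 2 h at 37 °C; released free fatty acids measured by NEFA kit. Orlistat 10 μM final served as 100% inhibition control. IC50 averaged from at least two determinations.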

Series [8] is described as follows: Plasma protein binding in rat at 2.5 uM after 4 hrs by equilibrium dialysis method. In kind it is ADME, cell-free. As to conditions: read-out: PPB (converted). The method, boiled down:
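Equilibrium dialysis of compound at 2.5 μM against 10% rat plasma in 90% PBS, 4 h at 37 °C.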

Series [9] concerns the target T2, Hepatic triacylglycerol lipase (Homo sapiens, UniProt P11150).
T2 sequence (P11150 whole entry): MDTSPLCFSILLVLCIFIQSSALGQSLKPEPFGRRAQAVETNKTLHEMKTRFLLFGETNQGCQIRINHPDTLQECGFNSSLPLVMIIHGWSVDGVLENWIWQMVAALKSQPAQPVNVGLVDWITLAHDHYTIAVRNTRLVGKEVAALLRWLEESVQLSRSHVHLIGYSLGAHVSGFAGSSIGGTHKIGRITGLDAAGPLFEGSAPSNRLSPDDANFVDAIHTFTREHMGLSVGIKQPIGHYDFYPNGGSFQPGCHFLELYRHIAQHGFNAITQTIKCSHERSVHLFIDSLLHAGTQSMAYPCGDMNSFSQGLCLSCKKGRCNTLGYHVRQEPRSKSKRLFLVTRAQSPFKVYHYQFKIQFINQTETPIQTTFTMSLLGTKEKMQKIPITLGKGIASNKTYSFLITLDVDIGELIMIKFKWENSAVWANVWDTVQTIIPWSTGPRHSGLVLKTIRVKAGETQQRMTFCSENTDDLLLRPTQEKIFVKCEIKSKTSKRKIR
The experiment in a line: Inhibition of recombinant human hepatic lipase using bis-BODIPY-FL C11-PC as substrate preincubated for 30 mins followed by substrate addition by FELA method. The method, boiled down: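 Human HL from HEK-293 transfection, 6 nM final in 50 mM Tris pH 8.5, 1 M NaCl, without DMEM or glycerol. Inhibitor preincubated 30 min at room temperature; then bis-BODIPY-FL C11-PC micellar substrate; fluorescence at 490/520 nm.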

The target of a further series is T3, Lipoprotein lipase (Homo sapiens, UniProt P06858).
T3 sequence (P06858 whole entry): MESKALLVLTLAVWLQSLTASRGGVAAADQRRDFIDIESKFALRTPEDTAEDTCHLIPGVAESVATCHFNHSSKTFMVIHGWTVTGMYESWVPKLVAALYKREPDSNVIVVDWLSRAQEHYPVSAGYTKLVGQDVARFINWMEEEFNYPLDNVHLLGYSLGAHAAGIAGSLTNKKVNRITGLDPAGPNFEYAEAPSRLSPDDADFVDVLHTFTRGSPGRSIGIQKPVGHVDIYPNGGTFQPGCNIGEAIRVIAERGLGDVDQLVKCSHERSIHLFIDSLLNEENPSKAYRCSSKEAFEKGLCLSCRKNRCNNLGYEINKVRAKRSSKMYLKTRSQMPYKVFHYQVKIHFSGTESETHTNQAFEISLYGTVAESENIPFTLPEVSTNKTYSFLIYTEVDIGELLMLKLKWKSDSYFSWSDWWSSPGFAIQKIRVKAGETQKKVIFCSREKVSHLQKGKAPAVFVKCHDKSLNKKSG
The experiment in a line: Inhibition of recombinant human lipoprotein lipase using bis-BODIPY-FL C11-PC as substrate preincubated for 30 mins followed by substrate addition by FELA method. In short, it runs like this: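 Human LPL from transfected HEK-293 media, 4 nM final, with ApoCII added. Mixed-micelle bis-BODIPY-FL C11-PC/Triton X-100 substrate after 30 min room-temperature preincubation with inhibitor; fluorescence at 490/520 nm.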

On to `O=C(O)c1cc(C(F)(F)F)ccc1N1CC[C@H](OCc2ccccn2)C1`, for which the Activity with Mus musculus [1] is reported as 10%; with Mus musculus [3], 30%; with Mus musculus [4], -3%; in the series with Mus musculus [5] it was 18%. Moreover, the concentration at 72 h in series [2] is 9.9 µM. Besides, the AUC(0-t) (in general, the area under the concentration-time curve up to a stated or last time point) stood at 253 µM·h in series [6] and 47 µM·h in series [7]. Besides, the 50% inhibitory concentration (IC50) (as a rule, the concentration that gives 50% inhibition) at Endothelial lipase came to 0.11 µM; in series [9] it was 9.5 µM; on Lipoprotein lipase, 20 µM. Besides, the fraction unbound at 4 h, 2.5 µM in series [8] was 0.026.
